# Reference: ChEMBL document CHEMBL3045023, “Design, synthesis, and antiviral activity evaluation of phenanthrene-based antofine derivatives” (2012)
# How the values were obtained:
# Assay type in all cases: functional
# Tobacco mosaic virus [1] = assay: Antiviral activity against Tobacco mosaic virus (TMV) assessed as inhibition of viral growth at 500 ug/mL; conditions: read-out: GI
# Summary of the method: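 Leaves of 5–6-growth-stage tobacco were rub-inoculated with TMV juice (5.88 × 10−2 μg/mL), then cut into halves along the main vein. One half was immersed in 500 μg/mL compound and the other in double-distilled water, each for 20 min. Halves were cultured at 25 °C for 72 h, with at least 3 replicates. Inhibition % = (control − treated average lesion number)/control × 100.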
# Tobacco mosaic virus [2] = assay: Antiviral activity against Tobacco mosaic virus (TMV) inoculation on Nicotiana tabacum L. whole leaves assessed as virus infection curative effect at 500 ug/mL measured 3 to 4 days post inoculation
# Summary of the method: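 Whole N. tabacum L. leaves of the same age were inoculated with TMV (6.0 × 10−3 mg/mL), then washed and dried. Compound was then smeared on the left half and solvent on the right half as control. Local lesions were counted 3–4 days post-inoculation, in triplicate. Inhibition % was calculated from average lesion numbers versus control.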
# Tobacco mosaic virus [3] = assay: Antiviral activity against Tobacco mosaic virus (TMV) inoculation on Nicotiana tabacum L. whole leaves assessed as virus infection protective effect at 500 ug/mL measured 3 to 4 days post inoculation
# Summary of the method: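 On N. tabacum L. leaves of the same age, compound was smeared on the left half and solvent on the right half as control. After 12 h, leaves were dusted with silicon carbide, brush-inoculated with TMV (6 × 10−3 mg/mL), then washed. Local lesions were counted 3–4 days later, in triplicate. Inhibition % was calculated from average lesion numbers versus control.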
# Tobacco mosaic virus [4] = assay: Antiviral activity against Tobacco mosaic virus (TMV) inoculation on Nicotiana tabacum L. whole leaves assessed as virus inactivation effect at 500 ug/mL measured 3 to 4 days post inoculation
# Summary of the method: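 TMV was mixed with an equal volume of compound solution for 30 min. The mixture was inoculated on the left half of N. tabacum L. leaves, and virus mixed with solvent on the right half as control. Local lesions were recorded 3–4 days post-inoculation, in triplicate. Inhibition % was calculated from average lesion numbers versus control.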
SMILES,inhibition of growth at 500 µg/mL (Tobacco mosaic virus [1]) [%],Activity (Tobacco mosaic virus [2]) [%],Activity (Tobacco mosaic virus [3]) [%],Activity (Tobacco mosaic virus [4]) [%]
CCN(CC)C(=O)[C@@H]1CCCN1Cc1c(Br)c2ccc(OC)cc2c2cc(OC)c(OC)cc12,12.5,8.9,16.8,23.7
CCN(CC)C(=O)[C@H]1CCCN1Cc1c(Br)c2cc(OC)c(OC)cc2c2cc(OC)c(OC)cc12,33.3,30.2,27.6,21.3
COc1ccc(/C=C(/C(=O)N2CCC[C@H]2CO)c2ccc(OC)c(OC)c2)cc1OC,11.7,18.1,19.3,20.9
COC(=O)[C@@H]1CCCN1Cc1c(Br)c2cc(OC)c(OC)cc2c2cc(OC)c(OC)cc12,19.6,27.8,33.3,21.4
CCN(CC)C(=O)c1cccn1Cc1c(Br)c2cc(OC)c(OC)cc2c2cc(OC)c(OC)cc12,18.2,10.6,13.1,20
CC(=O)N1CN(C(C)=O)C(=O)NC1=O,50,–,–,–
CCN(CC)C(=O)[C@@H]1CCCCN1Cc1c(Br)c2cc(OC)c(OC)cc2c2cc(OC)ccc12,30.7,26.4,34.3,25.2
COc1ccc2c(CN3CCC[C@H]3C#N)c(Br)c3cc(OC)c(OC)cc3c2c1,22.7,20.5,15.3,12.6
COc1ccc2c(Br)c(CN3CCC[C@H]3C(N)=O)c3cc(OC)c(OC)cc3c2c1,35.5,30.7,32.4,12.3
COc1cc2c(Br)c(CN3CCC[C@H]3C(=O)O)c3cc(OC)c(OC)cc3c2cc1OC,20.4,13.5,10.2,17
COc1ccc2c(Br)c(CN3CCC[C@H]3C#N)c3cc(OC)c(OC)cc3c2c1,20.9,18.9,24.5,27.7
CCN(CC)C(=O)[C@H]1CCCCN1Cc1c(Br)c2cc(OC)c(OC)cc2c2cc(OC)ccc12,12.1,17.6,21.3,15.4
CCN(CC)C(=O)[C@@H]1CCCN1Cc1c(Br)c2ccc(OC)c(Br)c2c2cc(OC)c(OC)cc12,19.6,22.3,15.3,17.8
CCN(CC)C(=O)[C@@H]1CCCN1Cc1c(Br)c2cc(OC)c(OC)cc2c2c(Br)c(OC)ccc12,32.5,23.5,26.1,20.7
COc1cc2cc(C(=O)N3CCC[C@H]3C=O)c3cc(OC)c(OC)cc3c2cc1OC,22.2,20.3,21.4,15.2
COc1cc2c(Br)c(CBr)c3cc(OC)c(OC)cc3c2cc1OC,6.1,1.8,5.2,4.3
COc1cc2cc(C(=O)O)c3cc(OC)c(OC)cc3c2cc1OC,0,3.6,4.8,4.2
COc1cc2cc(C(=O)N3CCCCC3)c3cc(OC)c(OC)cc3c2cc1OC,32.5,28.9,30.6,24.5
